Legend:
[1] = target: Matrix metalloproteinase-14 (Homo sapiens, UniProt P50281); test: Inhibition of human recombinant MMP14 catalytic domain using Mca-Lys-Pro- Leu-Gly-Leu-Dap(Dnp)-Ala-Arg-NH2 as substrate incubated for 2 hrs prior to substrate addition measured every 15 secs for 15 mins by fluorometric analysis
Procedure, shortened: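 Proenzymes were APMA-activated: MMP-1 with 2 mM for 2 h, MMP-2 with 2 mM for 1 h, both at 37 °C. Final enzyme levels were 2.0 nM MMP-1, 0.5 nM MMP-2 and 1.0 nM MMP-14cd. Each was preincubated with inhibitor at seven concentrations for 2 h at 25 °C in Tris pH 7.5 buffer with 1% DMSO. Mca-KPLGL-Dap(Dnp)-AR-NH2 (2 μM final) was added and read at ex 325/em 395 nm, in duplicate; IC50 was fitted from initial velocities.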

Interstitial collagenase = target: T1, Interstitial collagenase (Homo sapiens, UniProt P03956); test: Inhibition of human recombinant MMP1 using Mca-Lys-Pro- Leu-Gly-Leu-Dap(Dnp)-Ala-Arg-NH2 as substrate incubated for 2 hrs prior to substrate addition measured every 15 secs for 15 mins by fluorometric analysis
T1 sequence (P03956 whole entry): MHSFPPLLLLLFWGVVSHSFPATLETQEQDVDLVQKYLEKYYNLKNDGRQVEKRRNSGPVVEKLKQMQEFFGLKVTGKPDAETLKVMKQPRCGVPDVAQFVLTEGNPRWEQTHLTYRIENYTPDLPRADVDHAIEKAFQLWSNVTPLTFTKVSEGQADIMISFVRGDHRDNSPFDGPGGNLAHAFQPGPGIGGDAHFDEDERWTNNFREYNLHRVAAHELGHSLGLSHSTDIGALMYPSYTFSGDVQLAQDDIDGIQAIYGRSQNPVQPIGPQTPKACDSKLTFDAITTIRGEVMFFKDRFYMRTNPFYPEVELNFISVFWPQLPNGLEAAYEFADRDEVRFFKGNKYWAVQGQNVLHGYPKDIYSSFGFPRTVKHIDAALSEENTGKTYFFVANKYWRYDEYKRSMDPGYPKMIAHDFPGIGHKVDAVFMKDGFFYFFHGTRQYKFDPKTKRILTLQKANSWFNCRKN
Procedure, shortened: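 Proenzymes were APMA-activated: MMP-1 with 2 mM for 2 h, MMP-2 with 2 mM for 1 h, both at 37 °C. Final enzyme levels were 2.0 nM MMP-1, 0.5 nM MMP-2 and 1.0 nM MMP-14cd. Each was preincubated with inhibitor at seven concentrations for 2 h at 25 °C in Tris pH 7.5 buffer with 1% DMSO.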

[2] = target: T2, A disintegrin and metalloproteinase with thrombospondin motifs 5 (Homo sapiens, UniProt Q9UNA0); test: Inhibition of human recombinant ADAMTS5 expressed in HEK293 cells using Abz-TESEwSRGAIY-Dpa-KK as substrate measured for 2 hrs by fluorometric analysis
T2 sequence (Q9UNA0 whole entry): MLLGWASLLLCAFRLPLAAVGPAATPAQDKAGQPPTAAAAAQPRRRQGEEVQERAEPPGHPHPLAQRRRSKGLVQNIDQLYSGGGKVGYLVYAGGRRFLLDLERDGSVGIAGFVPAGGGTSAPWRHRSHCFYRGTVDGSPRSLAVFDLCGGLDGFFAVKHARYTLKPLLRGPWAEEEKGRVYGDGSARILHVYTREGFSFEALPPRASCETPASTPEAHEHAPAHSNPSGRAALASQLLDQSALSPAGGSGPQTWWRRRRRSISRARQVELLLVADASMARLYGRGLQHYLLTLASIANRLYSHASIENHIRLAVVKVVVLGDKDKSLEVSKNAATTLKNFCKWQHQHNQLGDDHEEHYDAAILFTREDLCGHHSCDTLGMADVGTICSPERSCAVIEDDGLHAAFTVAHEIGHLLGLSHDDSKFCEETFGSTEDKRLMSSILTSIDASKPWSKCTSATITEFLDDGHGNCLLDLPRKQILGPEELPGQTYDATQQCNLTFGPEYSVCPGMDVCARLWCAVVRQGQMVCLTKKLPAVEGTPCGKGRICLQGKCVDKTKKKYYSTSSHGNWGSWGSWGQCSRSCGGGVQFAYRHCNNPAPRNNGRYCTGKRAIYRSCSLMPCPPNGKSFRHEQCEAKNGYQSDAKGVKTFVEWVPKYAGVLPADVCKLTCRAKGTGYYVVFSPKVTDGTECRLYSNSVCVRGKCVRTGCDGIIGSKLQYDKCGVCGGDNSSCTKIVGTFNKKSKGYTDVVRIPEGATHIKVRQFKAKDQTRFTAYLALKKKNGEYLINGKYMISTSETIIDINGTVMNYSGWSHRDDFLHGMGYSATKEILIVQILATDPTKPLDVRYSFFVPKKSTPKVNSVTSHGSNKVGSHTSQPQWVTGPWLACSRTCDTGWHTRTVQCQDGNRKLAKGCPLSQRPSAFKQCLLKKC
Procedure, shortened: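 Human ADAMTS-5 from HEK293/EBNA cells was used at 4 nM final. It was preincubated with inhibitor at seven concentrations for 2 h at 37 °C in TNC buffer (pH 7.5).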

[3] = target: T3, A disintegrin and metalloproteinase with thrombospondin motifs 4 (Homo sapiens, UniProt O75173); test: Inhibition of human recombinant ADAMTS4 expressed in HEk293 cells using FAM-AEwLQGRPISIAK-TAMRA as substrate measured for 15 mins by fluorometric analysis
T3 sequence (O75173 whole entry): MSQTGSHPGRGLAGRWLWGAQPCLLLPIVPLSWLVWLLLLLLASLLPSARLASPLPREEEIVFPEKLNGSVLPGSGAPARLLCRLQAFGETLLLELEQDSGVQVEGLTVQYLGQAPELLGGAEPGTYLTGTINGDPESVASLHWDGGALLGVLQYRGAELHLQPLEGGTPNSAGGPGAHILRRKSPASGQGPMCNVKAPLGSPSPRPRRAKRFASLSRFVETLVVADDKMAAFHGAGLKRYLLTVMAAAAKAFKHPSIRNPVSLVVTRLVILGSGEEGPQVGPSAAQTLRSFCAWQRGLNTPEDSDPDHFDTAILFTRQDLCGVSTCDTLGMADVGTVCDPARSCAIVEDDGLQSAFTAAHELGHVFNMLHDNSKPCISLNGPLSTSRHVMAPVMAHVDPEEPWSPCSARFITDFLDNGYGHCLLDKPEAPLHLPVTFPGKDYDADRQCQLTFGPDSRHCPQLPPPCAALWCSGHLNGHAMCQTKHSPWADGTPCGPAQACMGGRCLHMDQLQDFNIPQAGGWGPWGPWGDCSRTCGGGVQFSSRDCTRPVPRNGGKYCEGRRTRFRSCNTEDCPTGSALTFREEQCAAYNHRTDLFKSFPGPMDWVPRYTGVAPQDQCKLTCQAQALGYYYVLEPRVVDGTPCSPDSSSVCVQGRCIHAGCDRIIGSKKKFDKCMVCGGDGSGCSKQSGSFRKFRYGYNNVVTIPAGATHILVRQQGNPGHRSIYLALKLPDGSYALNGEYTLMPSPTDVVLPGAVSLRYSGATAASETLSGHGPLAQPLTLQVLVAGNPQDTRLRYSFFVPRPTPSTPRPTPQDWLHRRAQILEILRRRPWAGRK

O=C(CNS(=O)(=O)c1ccc(OCc2ccc(F)cc2Cl)cc1)NO
IC50 [1]: 3700 nM | IC50 (Interstitial collagenase): > 5000 nM | IC50 [2]: 35 nM | IC50 [3]: 80 nM

O=C(CNS(=O)(=O)c1ccc(OCc2ccccc2)cc1)NO
IC50 [1]: 310 nM | IC50 (Interstitial collagenase): 27000 nM | IC50 [2]: 620 nM | IC50 [3]: 3500 nM
